Calls of active or inactive are those of the source. The rule behind the calls is not given here.

Experimental findings from ChEMBL document CHEMBL4725313, “Development of phenylthiourea derivatives as allosteric inhibitors of pyoverdine maturation enzyme PvdP tyrosinase” (Bioorg Med Chem Lett, 2020) are described below.

Data set [1] is described as follows: Inhibition of Pseudomonas aeruginosa PvdP tyrosinase.
The test system of data set [2] is Pseudomonas aeruginosa. The data set can be described thus: Non-competitive inhibition of Pseudomonas aeruginosa PvdP tyrosinase assessed as Km at 0.5 uM by Lineweaver-Burk double reciprocal plot analysis (reference value: 1.136 mM).
The test system of data set [3] is Pseudomonas aeruginosa. The data set can be described thus: Inhibition of Pseudomonas aeruginosa PvdP tyrosinase mutant at 1 uM.
The test system of data set [4] is Pseudomonas aeruginosa PAO1. The data set can be described thus: (§1) Inhibition of PvdP tyrosinase in Pseudomonas aeruginosa PAO1 assessed as reduction in pyoverdin production incubated for 24 hrs in low iron medium. The essentials:
(§2)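 P. aeruginosa PAO1 grown 24 h in low-iron medium with a serial dilution of compound (200 - 0.79 µM; final DMSO 1%). Vehicle 1% DMSO as negative control. After incubation, pyoverdine read at 405 nm and cell growth at 600 nm.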

Data set [5] can be described thus: as §1. Put shortly:
as §2

The test system of data set [6] is Pseudomonas aeruginosa. The data set can be described thus: Non-competitive inhibition of Pseudomonas aeruginosa PvdP tyrosinase assessed as Vmax at 0.5 uM by Lineweaver-Burk double reciprocal plot analysis (reference value: 0.0155 1/min).
Data set [7] concerns Pseudomonas aeruginosa. The data set can be described thus: Non-competitive inhibition of Pseudomonas aeruginosa PvdP tyrosinase assessed as Vmax at 0.2 uM by Lineweaver-Burk double reciprocal plot analysis (reference value: 0.0155 1/min).
Data set [8] has as its system Pseudomonas aeruginosa. The data set can be described thus: Non-competitive inhibition of Pseudomonas aeruginosa PvdP tyrosinase assessed as Km at 0.2 uM by Lineweaver-Burk double reciprocal plot analysis (reference value: 1.136 mM).
Data set [9] in a line: Selectivity ratio of IC50 for mushroom tyrosinase to IC50 for Pseudomonas aeruginosa PvdP tyrosinase.
Data set [10] addresses Mushroom tyrosinase (Agaricus bisporus, UniProt O42713+Q00024+C7FF04+C7FF05). The data set can be described thus: Inhibition of mushroom tyrosinase.
The subject of data set [11] is Pseudomonas aeruginosa. The data set can be described thus: Inhibition of Pseudomonas aeruginosa PvdP tyrosinase up to 100 uM relative to control. The following applies: dose microM <=100.

Turning to `Fc1cccc(Cl)c1NC(=S)Nc1ccccc1`, in data set [1], the IC50 entry is reported as “Not Active”. As to `S=C(NCc1ccc(Cl)cc1)Nc1ccccc1`, the Km in data set [2] came out at 1140 µM; in data set [8], 1130 µM. For the same compound, the inhibition entry in data set [3] is “inactive”. Further, in data set [4], the inhibition result is “Dose-dependent effect”. The IC50 in data set [5] stood at 44.9 µM; in data set [1] (read-out: IC50), 0.57 µM; in data set [10] it was 328 µM. Moreover, the Vmax in data set [6] was 0.0111 min⁻¹; in data set [7], 0.0126 min⁻¹. Further, the “Ratio IC50” value in data set [9] is > 500. As to `NC(=S)Nc1ccccc1` [PHENYLTHIOUREA], the IC50 in [1] (read-out: IC50) came out at 174 µM. Regarding `CN(C)c1ccc(NC(=S)NCc2ccc(Cl)cc2)cc1`, in data set [1] (read-out: IC50), the IC50 stood at 14.3 µM.

For the compound `Cc1ccc(NC(=S)NCc2ccc(Cl)cc2)cc1`, the 50% inhibitory concentration (IC50) in data set [1] (read-out: IC50) was found to be 22.3 µM. In the case of `S=C(NCc1ccc(Br)cc1)Nc1ccccc1`, in [1] (read-out: IC50), the IC50 is 23.5 µM. Take `S=C(NCc1ccccc1)Nc1ccccc1`: in [1] (read-out: IC50), the IC50 amounted to 19.4 µM. `Fc1ccc(CNC(=S)Nc2ccccc2)cc1`: in data set [1] (read-out: IC50), the IC50 worked out at 13.6 µM. With `COc1ccc(CN=C(S)Nc2ccccc2)cc1`, in data set [1] (read-out: IC50), the half-maximal inhibitory concentration (IC50) is 19.3 µM.

`NC(=O)Nc1ccccc1` [PHENYLUREA]: in [11], the inhibition is < 50%. Also, the IC50 result in [1] is listed as “Not Active”. As for `CNC(=S)Nc1ccccc1`, in data set [1], the IC50 result is “Not Active”. For `Fc1ccc(CCNC(=S)Nc2ccccc2)cc1`, in data set [1] (read-out: IC50), the IC50 is 22.6 µM. For the compound `S=C(NCc1c(Cl)cccc1Cl)Nc1ccccc1`, the IC50 in data set [1] (read-out: IC50) was 7.6 µM; in data set [10], > 500 µM. Also, the “Ratio IC50” value in [9] was > 500. Turning to `S=C(NCc1ccccc1Cl)Nc1ccccc1`, the IC50 in [1] (read-out: IC50) is 7.9 µM; in data set [10], > 500 µM. In addition, the “Ratio IC50” value in data set [9] is recorded as > 500. For `C=CCNC(=S)Nc1ccccc1`, the IC50 result in data set [1] is listed as “Not Active”.
